Published values gathered from unrelated publications.
Compare with care: the assays were run in different laboratories.
Target: Dual specificity mitogen-activated protein kinase kinase 6 (MAP2K6, Homo sapiens, UniProt P52564)
Residues used in one study (P52564 1-334): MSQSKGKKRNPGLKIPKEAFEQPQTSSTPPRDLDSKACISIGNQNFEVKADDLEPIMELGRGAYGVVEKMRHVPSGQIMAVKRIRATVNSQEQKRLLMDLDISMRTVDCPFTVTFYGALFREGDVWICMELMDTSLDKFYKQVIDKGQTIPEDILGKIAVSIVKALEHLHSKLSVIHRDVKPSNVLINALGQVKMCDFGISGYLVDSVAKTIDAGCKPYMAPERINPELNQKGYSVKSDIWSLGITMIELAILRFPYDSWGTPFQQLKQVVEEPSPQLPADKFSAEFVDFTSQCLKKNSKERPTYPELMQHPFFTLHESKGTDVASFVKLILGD

| SMILES | assay | setting | remaining binding |
| --- | --- | --- | --- |
| CS(=O)(=O)N1CCCC(NC(=O)[C@H](CCC2CCCCC2)NC(=O)c2ccc(CNC(=O)c3cnc4ccccn34)cc2)C1 (some centres unmarked) | cell-free assay, competition with immobilised ligand | 0.1 µM | 72% |
| N[C@@H]1CCN(c2nccc(-c3cnn4ncccc34)n2)C1 | binding | 1 µM | 100% |
| COc1cnc(Nc2cccc(S(N)(=O)=O)c2)nc1N1CCN(c2ccccc2)C(=O)C1 | binding, competition with immobilised ligand | 1 µM | 100% |
| Cc1cnc(Nc2ccc(C(=O)N3CCC(N4CCCC4)CC3)cc2)nc1-c1cc2ccccc2s1 | binding, competition with immobilised ligand | 1 µM | 30% |
| CC1=C(C#N)[C@@H](c2ccc3[nH]nc(C)c3c2)C(C#N)=C(c2ccc(Cl)cc2)N1 | cell-free assay, competition with immobilised ligand | 1 µM | 100% |
| COc1ncc2cc3ccccc3nc2c1C#N | cell-free assay, competition with immobilised ligand | 5 µM | 100% |
| C[C@H](c1ccnc(Nc2nc3ccc(-c4cc(N(C)C)ncn4)cc3[nH]2)c1)N1CCN(C(=O)CC(F)(F)F)CC1 | cell-free assay, competition with immobilised ligand | 0.1 µM | 96% |
| Nc1ncc2c(n1)-c1c([nH]c3ccc(C#CC4CC4)cc13)CCCC2 | binding, competition with immobilised ligand | 1 µM | 100% |
| COc1ccnn2ncc(-c3ccnc(N(C)C)n3)c12 | binding | 1 µM | 100% |
| O=C(c1ccc(Nc2nccc(-c3cc4ccccc4s3)n2)cc1)N1CCC(N2CCCC2)CC1 | binding, competition with immobilised ligand | 1 µM | 33% |
| c1cnn2ncc(-c3ccnc(N4CCC45COC5)n3)c2c1 | binding | 1 µM | 100% |
| COc1cnc(Nc2cccc(S(N)(=O)=O)c2)nc1N1CCN(c2ccccc2)CC1 | binding, competition with immobilised ligand | 1 µM | 100% |
| FC(F)(F)Oc1cccc(-c2cnc3ccc(-c4ccncc4)nn23)c1 | cell-free assay, competition with immobilised ligand | 5 µM | 84% |
| F[C@@H]1CCN(c2nccc(-c3cnn4ncccc34)n2)C1 | binding | 1 µM | 100% |
| CC(=O)C1=C(C)N(c2cccc(C(F)(F)F)c2)C(=O)N[C@@H]1c1ccc(C#N)nc1 | cell-free assay, competition with immobilised ligand | 1 µM | 94.6% |
| CN(C)c1nccc(-c2cnc3ncccn23)n1 | binding | 1 µM | 99% |
| O=C(Nc1c[nH]nc1C(=O)NC1CCNCC1)c1cc(F)cc(F)c1 | binding, competition with immobilised ligand | 1 µM | 100% |
| CN([C@@H]1CCc2c(CC(=O)O)c3ccccc3n2C1)S(=O)(=O)c1ccc(F)cc1 | cell-free assay, competition with immobilised ligand | 1 µM | 100% |
| CC1CCCN1c1nccc(-c2cnn3ncccc23)n1 (centres unmarked) | binding | 1 µM | 100% |
| Cn1nc(C(=O)NCc2ccc(C(=O)O)cc2)cc1-c1ccc2[nH]ccc2c1 | cell-free assay, competition with immobilised ligand | 0.1 µM | 100% |
| C[C@@H]1CCN(c2nccc(-c3cnn4ncccc34)n2)C1 | binding | 1 µM | 100% |
| O=C(NCCCN1CCOCC1)c1ccc(Nc2nccc(-c3cc4ccccc4s3)n2)cc1 | binding, competition with immobilised ligand | 1 µM | 76% |
| Nc1cnc(N2CCc3cc(S(=O)(=O)Nc4c(F)cc(Cl)cc4F)cc(N4CCCC4=O)c32)nc1 | cell-free assay, competition with immobilised ligand | 1 µM | 71% |
